In the library only some 3.5% were active in any assay of this set; here they are far more common.
MrgX1 antag – antagonists of human MrgX1 receptor; AID 588676; B-score at 10 µM; MRGX1-HEK293 calcium flux, Fluo-4, BAM8-22 antagonism; active compounds read low; hit rate 1.3% among 310,000;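 active means calcium-response B-score plate-corrected more than 3 library SD below zero, starting fluorescence within 5 deviations, no agonist response on first addition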;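 further: peak minus trough fluorescence over baseline after final BAM8-22 challenge near maximal dose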
Target sequence (Q96LB2 whole entry, looked up): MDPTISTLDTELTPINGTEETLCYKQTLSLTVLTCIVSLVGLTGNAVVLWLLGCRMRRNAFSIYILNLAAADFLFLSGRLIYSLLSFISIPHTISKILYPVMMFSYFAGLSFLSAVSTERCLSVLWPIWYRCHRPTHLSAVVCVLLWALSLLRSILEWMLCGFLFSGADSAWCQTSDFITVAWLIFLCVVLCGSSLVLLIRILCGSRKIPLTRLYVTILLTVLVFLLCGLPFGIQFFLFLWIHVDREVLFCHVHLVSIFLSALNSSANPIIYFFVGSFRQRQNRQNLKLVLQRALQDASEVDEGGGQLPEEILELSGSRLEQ
RGS4 inh – inhibitors of human RGS4 | P49798 | HEK293 M3R/RGS4 inducible, Fluo-4 calcium flux; active compounds read high; triggered by carbachol at its EC20 | B-score at 10 µM | hit rate 0.45% among 310,000;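 active means B-score, a plate-corrected calcium signal, over three deviations above library mean, with baseline fluorescence within five deviations of library mean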;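 further: RGS4 expression induced by doxycycline in cells with stable M3 receptor; B-score is computed from the integrated fluorescence ratio over baseline after carbachol; higher B-score means a larger calcium signal and so more RGS4 inhibition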
Target sequence (P49798 whole entry, looked up): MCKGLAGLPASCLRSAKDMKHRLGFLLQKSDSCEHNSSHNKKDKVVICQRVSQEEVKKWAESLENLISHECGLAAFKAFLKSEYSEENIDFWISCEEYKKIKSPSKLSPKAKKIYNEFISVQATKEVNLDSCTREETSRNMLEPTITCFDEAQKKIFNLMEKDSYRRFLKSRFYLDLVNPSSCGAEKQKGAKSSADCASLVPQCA
RGS4 pot – RGS4 potentiation or activation; HEK293 M3R/inducible RGS4, carbachol calcium flux Fluo4; active compounds read low; B-score at 10 µM; hit rate 0.92% among 310,000;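 active means B-score of the integrated calcium signal more than 4 SD below the library mean, with starting fluorescence not abnormally high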;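 further: negative B-score means reduced calcium response which marks RGS4 activation or potentiation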
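System – HEK293 FlpIn-TREx cells, stable M3R, doxycycline-inducible RGS4 · Reagent – ECmax carbachol challenge · Times – compound preincubation 20 min at room temperature before agonist · Technique – Fluo4 fluorescence kinetic imaging of calcium · Measure – B score of integrated Fluo4 ratio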
MrgX1 PAM – allosterically activates human MrgX1 receptor signaling; MrgX1-HEK293, Fluo-4 calcium flux, FDSS; active compounds read high; B-score at 10 µM; hit rate 0.63% among 310,000;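 active means plate-corrected calcium response at least 3 library SD above typical, normal starting fluorescence, not activating the receptor alone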;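 further: compound read alongside a low EC10 to EC30 dose of BAM8-22 agonist; peak minus trough fluorescence over baseline measured at the second addition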
MrgX1 agonist – activates human MrgX1 receptor signaling | MrgX1-HEK293 cells, Fluo-4 calcium fluorescence, agonist mode; active compounds read high | B-score at 10 µM | hit rate 0.44% among 310,000;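 active means calcium response B-score plate-corrected fluorescence ratio at least 3 library SD, with starting fluorescence B-score inside 5 SD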
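Material – MrgX1-expressing HEK293 cells · Input – 15,000 cells seeded per well · Dosing – compound as first of three additions · Times – overnight seeding, then 1 h dark dye loading · Measured by – kinetic Fluo-4 NW fluorescence of intracellular calcium · Read-out – B-scored fluorescence response ratio · Benchmarks – positive and negative control wells on each plate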
MrgX1 ag reconf – human MrgX1 agonism, re-confirmation screen; hit rate 78% among 600; MrgX1-HEK293, Fluo-4 calcium fluorescence, FDSS; activation, % at 10 µM; shares compounds with MrgX1 agonist;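 active means calcium signal rise, corrected for plate position, at least 3 library SD high, with starting brightness within 5 such deviations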
HEK293 Ca flux – activity in parental HEK293 cells lacking MrgX1. shares compounds with MrgX1 antag. Fluo-4 calcium fluorescence, FDSS. fluorescence ratio F(max-min)/F0 at 10 µM. hit rate 2% among 4,000. AID 624111;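 active means duplicate-averaged calcium fluorescence ratio at least three times the standard deviation of buffer wells, a nonspecific response in parental cells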
HEK293 Ca counter – counter-screen for MrgX1 allosteric activators: effect in parental HEK293 cells | shares compounds with MrgX1 antag | parental HEK293 calcium flux, Fluo-4 fluorescence ratio; active compounds read high | fluorescence ratio F(max-min)/F0 at 10 µM | hit rate 0.4% among 4,000 | AID 624114;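 active means calcium fluorescence ratio, averaged over duplicates, at least 3 SD of the buffer-well ratio, meaning a nonspecific response in receptor-free cells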;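 further: untransfected parental HEK293 lacking MrgX1 used as counterscreen for MrgX1 allosteric activators; fluorescence change taken during the second addition on a kinetic imager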
HEK293 Ca cntr2 – MrgX1 activator counter-screen hit in parental HEK293 cells | shares compounds with MrgX1 antag | Fluo-4 calcium fluorescence (FDSS); active compounds read high | fluorescence ratio F(max-min)/F0 at 10 µM | hit rate 8.7% among 4,000;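 active means calcium fluorescence ratio at least three times the spread of buffer wells, meaning a non-specific response in parental cells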
Active calls of the source: *.

For CCc1c(O)nc(SCC(=O)Nc2ccc(OC)cc2)n(C2CCCCC2)c1=O the results were MrgX1 antag inactive, RGS4 inh inactive, RGS4 pot inactive, MrgX1 PAM inactive and MrgX1 agonist inactive.
Nc1ccc(C(=O)Nc2cccc(N)c2)cc1 was read as MrgX1 antag inactive, RGS4 inh inactive, RGS4 pot inactive, MrgX1 PAM inactive and MrgX1 agonist inactive.
For CC1CC2(CCCCC2)N2C(=O)C(=O)c3cccc1c32 (stereo unspecified) the results were MrgX1 antag inactive, RGS4 inh inactive, RGS4 pot inactive, MrgX1 PAM inactive, MrgX1 agonist 46*, MrgX1 ag reconf 196%*, HEK293 Ca flux inactive, HEK293 Ca counter inactive and HEK293 Ca cntr2 inactive.
Cc1cccc(CCN2CCN=C2Nc2ccccc2)c1 was read as MrgX1 antag inactive, MrgX1 PAM inactive, MrgX1 agonist 50*, MrgX1 ag reconf 278%*, HEK293 Ca flux inactive, HEK293 Ca counter inactive and HEK293 Ca cntr2 67*.
CCC1(C)Cc2ccccc2-c2nc(NCCO)n(-c3ccc(C)cc3)c(=O)c21 (stereo unspecified) was read as MrgX1 antag inactive, RGS4 inh inactive, RGS4 pot inactive, MrgX1 PAM inactive, MrgX1 agonist 39*, MrgX1 ag reconf 173%*, HEK293 Ca flux inactive, HEK293 Ca counter inactive and HEK293 Ca cntr2 56*.
`O=C(CC1CCCCC1)c1c(O)c2ccccc2oc1=O` gave MrgX1 antag inactive, RGS4 inh inactive, RGS4 pot inactive, MrgX1 PAM inactive, MrgX1 agonist 87*, MrgX1 ag reconf 428%*, HEK293 Ca flux inactive, HEK293 Ca counter inactive and HEK293 Ca cntr2 92*.
Screening CCOc1c(Cl)cc(C(=O)Nc2ccccc2C(=O)O)cc1Cl returned MrgX1 antag inactive, RGS4 inh inactive, RGS4 pot inactive, MrgX1 PAM inactive, MrgX1 agonist 48*, MrgX1 ag reconf 78%*, HEK293 Ca flux inactive, HEK293 Ca counter inactive and HEK293 Ca cntr2 inactive.
Cc1ccc(SCCSc2nc(C)cc(=O)[nH]2)cc1 was read as MrgX1 antag inactive, RGS4 inh inactive, RGS4 pot inactive, MrgX1 PAM inactive and MrgX1 agonist inactive.
`S=C(NC1CCCCC1)N1CCCCC1` gave MrgX1 antag inactive, RGS4 inh inactive, RGS4 pot inactive, MrgX1 PAM inactive and MrgX1 agonist inactive.
Screening COc1ccc(C(C)=O)cc1CSC(=N)N returned MrgX1 antag inactive, RGS4 inh inactive, RGS4 pot inactive, MrgX1 PAM inactive, MrgX1 agonist 47*, MrgX1 ag reconf 240%*, HEK293 Ca flux inactive, HEK293 Ca counter inactive and HEK293 Ca cntr2 inactive.
For CC(NC(=O)Cn1nc(C(F)(F)F)c2c1CCC2)c1ccccc1 (stereo unspecified) the results were MrgX1 antag inactive, RGS4 inh inactive, RGS4 pot inactive, MrgX1 PAM inactive, MrgX1 agonist 31*, MrgX1 ag reconf 134%*, HEK293 Ca flux inactive, HEK293 Ca counter inactive and HEK293 Ca cntr2 inactive.
CC1CCC(C(=O)c2c(O)c3ccccc3oc2=O)CC1 (stereo unspecified) was read as MrgX1 antag inactive, RGS4 inh inactive, RGS4 pot inactive, MrgX1 PAM inactive, MrgX1 agonist 69*, MrgX1 ag reconf 282%*, HEK293 Ca flux inactive, HEK293 Ca counter inactive and HEK293 Ca cntr2 84*.
For CCn1cc(S(=O)(=O)CC(=O)Nc2ccc(OC)cc2)c2ccccc21 the results were MrgX1 antag inactive, RGS4 inh inactive, RGS4 pot inactive, MrgX1 PAM inactive and MrgX1 agonist inactive.

Screening results deposited in PubChem by Johns Hopkins Ion Channel Center.
